pIC50, pKi: −log10 of the molar value. The source made the active and inactive calls. The calls are words filed in the database; no cut-off is given here.
Assays:
[1] = biological target: T1, Tyrosine-protein phosphatase non-receptor type 1 (Homo sapiens, UniProt P18031); assay: Inhibition of PTP1B (unknown origin) using pNPP as substrate by colorimetric assay
T1 sequence (P18031 whole entry): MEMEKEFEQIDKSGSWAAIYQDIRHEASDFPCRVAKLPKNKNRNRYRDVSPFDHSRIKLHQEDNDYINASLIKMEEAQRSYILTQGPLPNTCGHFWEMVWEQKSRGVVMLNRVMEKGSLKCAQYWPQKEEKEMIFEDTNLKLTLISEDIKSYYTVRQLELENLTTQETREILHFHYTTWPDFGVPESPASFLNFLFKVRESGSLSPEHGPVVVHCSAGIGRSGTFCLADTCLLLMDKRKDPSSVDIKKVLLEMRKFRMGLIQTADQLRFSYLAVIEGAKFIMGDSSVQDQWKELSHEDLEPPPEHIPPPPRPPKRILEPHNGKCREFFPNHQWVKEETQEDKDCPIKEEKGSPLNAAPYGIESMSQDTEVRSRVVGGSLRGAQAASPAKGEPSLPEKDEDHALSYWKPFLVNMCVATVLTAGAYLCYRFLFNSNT
How it was run: (§1)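 GST-PTP1B or GST-TCPTP at 30 nmol/L, 2 mmol/L pNPP, 50 mmol/L MOPS pH 6.5, 2% DMSO, compounds serially diluted from DMSO. Hydrolysis followed continuously at 405 nm for 3 min at 30 °C. IC50 from nonlinear fit of % inhibition vs concentration with Hill coefficient; means ± SD of three replications.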

[2] = biological target: T1, Tyrosine-protein phosphatase non-receptor type 1; assay: Competitive inhibition of PTP1B (unknown origin) using pNPP as substrate by Lineweaver-Burk plot
How it was run: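 Kinetics in 100 µL of 50 mmol/L MOPS pH 6.5 with 30 nmol/L PTP1B, pNPP in 2-fold dilutions from 80 mmol/L, at several inhibitor concentrations. Ki taken from a linear replot of apparent Km/Vmax (slope of double-reciprocal plot) against [I].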

[3] = biological target: T2, Tyrosine-protein phosphatase non-receptor type 2 (Homo sapiens, UniProt P17706); assay: Inhibition of TCPTP (unknown origin) using pNPP as substrate by colorimetric assay; how it was run: as §1
T2 sequence (P17706 whole entry): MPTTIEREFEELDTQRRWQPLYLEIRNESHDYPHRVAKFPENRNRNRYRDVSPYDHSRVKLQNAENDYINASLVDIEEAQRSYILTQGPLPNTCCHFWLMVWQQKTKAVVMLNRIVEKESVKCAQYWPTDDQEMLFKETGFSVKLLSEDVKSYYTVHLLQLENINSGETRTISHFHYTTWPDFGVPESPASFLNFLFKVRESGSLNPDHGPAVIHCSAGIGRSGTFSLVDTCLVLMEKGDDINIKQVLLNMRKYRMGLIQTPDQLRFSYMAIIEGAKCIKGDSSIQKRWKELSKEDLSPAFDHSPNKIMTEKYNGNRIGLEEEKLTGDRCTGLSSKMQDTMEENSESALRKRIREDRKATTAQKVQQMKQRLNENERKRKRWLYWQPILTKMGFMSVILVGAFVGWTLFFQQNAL

[4] = biological target: T3, Tyrosine-protein phosphatase non-receptor type 6 (Homo sapiens, UniProt P29350); assay: Inhibition of SHP1 (unknown origin) using 3-o-methylfluorescein phosphatase substrate by colorimetric assay
T3 sequence (P29350 whole entry): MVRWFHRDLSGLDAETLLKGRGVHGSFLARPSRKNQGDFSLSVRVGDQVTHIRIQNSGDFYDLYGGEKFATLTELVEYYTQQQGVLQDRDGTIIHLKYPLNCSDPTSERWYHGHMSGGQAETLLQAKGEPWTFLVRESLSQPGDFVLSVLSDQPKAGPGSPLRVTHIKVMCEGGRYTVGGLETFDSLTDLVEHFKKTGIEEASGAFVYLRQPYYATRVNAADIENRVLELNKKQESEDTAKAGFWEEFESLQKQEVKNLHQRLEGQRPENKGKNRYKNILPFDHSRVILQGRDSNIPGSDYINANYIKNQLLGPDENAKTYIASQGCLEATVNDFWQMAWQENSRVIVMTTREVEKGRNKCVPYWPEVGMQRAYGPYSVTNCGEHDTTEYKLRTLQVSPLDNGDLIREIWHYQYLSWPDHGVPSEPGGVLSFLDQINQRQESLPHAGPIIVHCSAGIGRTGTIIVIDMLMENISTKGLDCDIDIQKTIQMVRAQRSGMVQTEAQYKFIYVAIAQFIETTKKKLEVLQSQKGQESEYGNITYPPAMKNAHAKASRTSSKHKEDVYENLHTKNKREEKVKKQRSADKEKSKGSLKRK
How it was run: (§2)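 SHP1, SHP2 or LAR recombinant enzyme at 20 nmol/L with 10 µmol/L OMFP in 50 mmol/L MOPS pH 6.5, 2 mmol/L DTT, 1 mmol/L EDTA, 2% DMSO, 30 °C. Fluorescent product read at ex 485/em 530 nm; initial rate from the early linear part of the kinetic curve.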

[5] = biological target: T4, Tyrosine-protein phosphatase non-receptor type 11 (Homo sapiens, UniProt Q06124); assay: Inhibition of SHP2 (unknown origin) using 3-o-methylfluorescein phosphatase substrate by colorimetric assay; how it was run: as §2
T4 sequence (Q06124 whole entry): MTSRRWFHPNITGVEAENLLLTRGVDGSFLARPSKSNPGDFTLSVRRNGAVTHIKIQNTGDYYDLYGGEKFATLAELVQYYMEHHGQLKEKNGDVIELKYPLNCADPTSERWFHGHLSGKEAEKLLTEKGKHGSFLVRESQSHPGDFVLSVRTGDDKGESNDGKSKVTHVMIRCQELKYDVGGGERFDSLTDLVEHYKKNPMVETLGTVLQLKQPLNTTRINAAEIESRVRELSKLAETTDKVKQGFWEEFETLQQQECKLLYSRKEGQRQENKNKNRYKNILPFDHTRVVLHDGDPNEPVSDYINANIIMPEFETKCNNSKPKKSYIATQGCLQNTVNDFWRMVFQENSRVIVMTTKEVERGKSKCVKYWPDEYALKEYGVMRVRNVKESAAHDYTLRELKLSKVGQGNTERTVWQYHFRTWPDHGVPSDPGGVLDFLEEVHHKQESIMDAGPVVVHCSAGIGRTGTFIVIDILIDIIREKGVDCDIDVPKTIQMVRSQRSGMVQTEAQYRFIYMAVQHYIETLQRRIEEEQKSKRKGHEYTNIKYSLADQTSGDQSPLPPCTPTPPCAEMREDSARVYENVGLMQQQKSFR

[6] = biological target: T5, Receptor-type tyrosine-protein phosphatase F (Homo sapiens, UniProt P10586); assay: Inhibition of LAR (unknown origin) using 3-o-methylfluorescein phosphatase substrate by colorimetric assay; how it was run: as §2
T5 sequence (P10586 whole entry): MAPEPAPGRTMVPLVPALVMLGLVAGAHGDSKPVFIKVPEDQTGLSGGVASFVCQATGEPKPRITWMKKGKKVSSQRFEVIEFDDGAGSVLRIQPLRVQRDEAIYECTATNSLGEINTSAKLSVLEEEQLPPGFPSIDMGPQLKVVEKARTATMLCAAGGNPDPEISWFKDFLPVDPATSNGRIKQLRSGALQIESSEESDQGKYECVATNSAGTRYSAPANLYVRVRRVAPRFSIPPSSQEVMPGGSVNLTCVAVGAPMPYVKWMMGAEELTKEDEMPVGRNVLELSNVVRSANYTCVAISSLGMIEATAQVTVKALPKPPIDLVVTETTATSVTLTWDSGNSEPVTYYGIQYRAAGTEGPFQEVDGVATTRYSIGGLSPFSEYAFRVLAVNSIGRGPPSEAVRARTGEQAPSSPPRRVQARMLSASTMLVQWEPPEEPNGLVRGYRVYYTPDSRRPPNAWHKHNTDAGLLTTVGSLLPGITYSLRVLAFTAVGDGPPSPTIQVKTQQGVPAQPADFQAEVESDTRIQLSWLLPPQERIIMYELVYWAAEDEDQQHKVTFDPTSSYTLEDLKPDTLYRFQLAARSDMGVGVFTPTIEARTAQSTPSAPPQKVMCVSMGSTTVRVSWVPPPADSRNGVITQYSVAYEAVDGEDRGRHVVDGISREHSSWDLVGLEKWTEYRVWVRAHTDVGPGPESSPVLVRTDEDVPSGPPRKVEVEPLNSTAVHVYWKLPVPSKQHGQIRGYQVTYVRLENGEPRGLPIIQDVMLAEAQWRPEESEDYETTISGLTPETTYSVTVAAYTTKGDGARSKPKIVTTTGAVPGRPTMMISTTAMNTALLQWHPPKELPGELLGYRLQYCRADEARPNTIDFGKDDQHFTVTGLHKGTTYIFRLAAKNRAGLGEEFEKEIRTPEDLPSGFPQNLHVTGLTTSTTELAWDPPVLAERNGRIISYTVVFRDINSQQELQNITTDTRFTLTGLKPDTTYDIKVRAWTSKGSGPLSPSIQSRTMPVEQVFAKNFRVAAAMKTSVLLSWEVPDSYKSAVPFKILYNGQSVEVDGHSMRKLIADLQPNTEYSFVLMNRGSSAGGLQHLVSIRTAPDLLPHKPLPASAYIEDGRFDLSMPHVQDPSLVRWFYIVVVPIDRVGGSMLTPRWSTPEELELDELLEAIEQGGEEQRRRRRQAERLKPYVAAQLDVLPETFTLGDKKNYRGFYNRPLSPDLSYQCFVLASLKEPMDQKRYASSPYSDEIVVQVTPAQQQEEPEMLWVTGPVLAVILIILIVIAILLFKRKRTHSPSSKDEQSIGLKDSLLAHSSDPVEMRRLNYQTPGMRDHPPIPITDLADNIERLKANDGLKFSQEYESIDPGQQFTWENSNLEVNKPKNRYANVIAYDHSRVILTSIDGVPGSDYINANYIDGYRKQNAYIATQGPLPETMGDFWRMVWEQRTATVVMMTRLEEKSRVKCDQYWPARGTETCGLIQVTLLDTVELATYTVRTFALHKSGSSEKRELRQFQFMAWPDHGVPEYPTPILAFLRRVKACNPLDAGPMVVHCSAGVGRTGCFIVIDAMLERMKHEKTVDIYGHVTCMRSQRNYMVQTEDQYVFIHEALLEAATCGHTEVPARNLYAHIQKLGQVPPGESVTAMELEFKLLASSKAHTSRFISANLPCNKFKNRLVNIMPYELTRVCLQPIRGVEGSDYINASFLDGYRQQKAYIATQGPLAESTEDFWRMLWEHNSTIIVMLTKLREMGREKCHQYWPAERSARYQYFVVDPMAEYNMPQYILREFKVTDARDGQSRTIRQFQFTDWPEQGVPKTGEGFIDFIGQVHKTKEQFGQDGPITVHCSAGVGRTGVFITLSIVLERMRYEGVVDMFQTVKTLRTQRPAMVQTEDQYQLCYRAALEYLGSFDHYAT

Homo sapiens [7] = organism: Homo sapiens; assay: Selectivity ratio of IC50 for TCPTP (unknown origin) to IC50 for PTP1B (unknown origin)
Homo sapiens [8] = organism: Homo sapiens; assay: Selectivity ratio of IC50 for SHP2 (unknown origin) to IC50 for PTP1B (unknown origin)
Homo sapiens [9] = organism: Homo sapiens; assay: Selectivity ratio of IC50 for LAR (unknown origin) to IC50 for PTP1B (unknown origin)
[10] = biological target: T6, Tyrosine-protein phosphatase non-receptor type 1 (Homo sapiens) (UniProt P18031); assay: Inhibition of PTP1B (unknown origin) expressed in CHO cells co-expressing human IRbeta assessed as increase in insulin-stimulated IRbeta phosphorylation at 90 uM after 1 hr by Western blotting analysis; assay type: cell-based
T6 sequence (whole entry): T1 sequence (P18031 whole entry)
How it was run: (§3)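 CHO/hIR cells grown in F12 with 10% FBS, penicillin/streptomycin, 37 °C, 5% CO2. After 2 h serum starvation, compound for 1 h, then 10 nM insulin for 10 min. Lysates in SDS loading buffer run on 8% SDS-PAGE, blotted with anti-pTyr (PY20); β-actin as loading control.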

[11] = biological target: T6, Tyrosine-protein phosphatase non-receptor type 1 (Homo sapiens); assay: Inhibition of PTP1B (unknown origin) expressed in CHO cells co-expressing human IRbeta assessed as increase in insulin-stimulated IRbeta phosphorylation at 3 to 30 uM after 1 hr by Western blotting analysis; assay type: cell-based; how it was run: as §3
[12] = biological target: T7, Tyrosine-protein phosphatase non-receptor type 11 (Homo sapiens) (UniProt Q06124); assay: Inhibition of SHP2 (unknown origin) using 3-o-methylfluorescein phosphatase substrate at 20 ug/ml by colorimetric assay
T7 sequence (whole entry): T4 sequence (Q06124 whole entry)

[13] = biological target: T5, Receptor-type tyrosine-protein phosphatase F; assay: Inhibition of LAR (unknown origin) using 3-o-methylfluorescein phosphatase substrate at 20 ug/ml by colorimetric assay
[14] = biological target: T8, Tyrosine-protein phosphatase non-receptor type 2 (Homo sapiens) (UniProt P17706); assay: Inhibition of TCPTP (unknown origin) using pNPP as substrate at 20 ug/ml by colorimetric assay
T8 sequence (whole entry): T2 sequence (P17706 whole entry)

[15] = biological target: T3, Tyrosine-protein phosphatase non-receptor type 6; assay: Inhibition of SHP1 (unknown origin) using 3-o-methylfluorescein phosphatase substrate at 20 ug/ml by colorimetric assay
[16] = biological target: T6, Tyrosine-protein phosphatase non-receptor type 1 (Homo sapiens); assay: Inhibition of PTP1B (unknown origin) using pNPP as substrate at 20 ug/ml by colorimetric assay

## CCOC(=O)/C(O)=C/C(=O)c1cccc(Cn2cc(C(=O)O)c(=O)c3cc(I)ccc32)c1
[1]
  pIC50: 5.25
[2]
  pKi: 5.88
[3]; read-out: IC50 (converted)
  IC50: 11.5 µM
[4]; read-out: IC50 (converted)
  IC50: 12.4 µM
[5]
  IC50: Not Active
[6]
  IC50: Not Active
Homo sapiens [7]
  Ratio IC50: 2
Homo sapiens [8]
  Ratio IC50: > 10
Homo sapiens [9]
  Ratio IC50: > 10
[10]
  Activity: Active
[11]
  Activity: inactive
[12]
  inhibition: < 50%
[13]
  inhibition: < 50%

## COC(=O)c1c(O)cccc1OCCCNC(=O)c1cn(Cc2ccc(F)cc2)c2ccc([N+](=O)[O-])cc2c1=O
[1]
  pIC50: 4.93
[3]
  IC50: Not Active
[4]
  IC50: Not Active
[5]
  IC50: Not Active
[6]
  IC50: Not Active
[14]
  inhibition: < 50%
[15]
  inhibition: < 50%
[12]
  inhibition: < 50%
[13]
  inhibition: < 50%

## O=C(O)c1cn(Cc2ccccc2)c2ccc(I)cc2c1=O
[16]
  inhibition: 3.1%

## COC(=O)c1c(OCCCN2CCN(c3ccc4c(c3)c(=O)c(C(=O)O)cn4C3CC3)CC2)cccc1OCc1ccccc1
[1]
  pIC50: 4.13

## O=C(NCc1ccccc1)c1cn(C2CC2)c2ccc(I)cc2c1=O
[16]
  inhibition: 6.1%

## O=C(O)c1cn(C2CC2)c2ccc(Cc3ccccc3)cc2c1=O
[16]
  inhibition: 87.5%
[1]
  pIC50: 4.63
[3]
  IC50: Not Active
[4]
  IC50: Not Active
[5]
  IC50: Not Active
[6]
  IC50: Not Active
[14]
  inhibition: < 50%
[15]
  inhibition: < 50%
[12]
  inhibition: < 50%
[13]
  inhibition: < 50%

## O=C(O)c1cn(Cc2ccc(F)cc2)c2ccc([N+](=O)[O-])cc2c1=O
[16]
  inhibition: 36.2%

## O=C(O)c1cn(Cc2ccccc2)c2cc(F)ccc2c1=O
[16]
  inhibition: 0.7%

## O=C(O)c1cn(Cc2ccccc2)c2ccc(F)cc2c1=O
[16]
  inhibition: 15.1%

## O=C(NCc1ccccc1)c1cn(Cc2ccccc2)c2ccc(F)cc2c1=O
[16]
  inhibition: 41.4%

## Nc1ccc2c(c1)c(=O)c(C(=O)O)cn2Cc1ccc(F)cc1
[16]
  inhibition: 12.4%

## O=C(O)c1cn(C2CC2)c2ccc(Cc3ccc(F)cc3)cc2c1=O
[16]
  inhibition: 71.1%
[1]
  pIC50: 4.44
[3]
  IC50: Not Active
[4]
  IC50: Not Active
[5]
  IC50: Not Active
[6]
  IC50: Not Active
[14]
  inhibition: < 50%
[15]
  inhibition: < 50%
[12]
  inhibition: < 50%
[13]
  inhibition: < 50%

## O=C(O)/C(O)=C/C(=O)c1cccc(Cn2cc(C(=O)O)c(=O)c3cc(I)ccc32)c1
[1]
  pIC50: 5.34
[3]; read-out: IC50 (converted)
  IC50: 9.44 µM
[4]; read-out: IC50 (converted)
  IC50: 9.82 µM
[5]
  IC50: Not Active
[6]
  IC50: Not Active
Homo sapiens [7]
  Ratio IC50: 2
Homo sapiens [8]
  Ratio IC50: > 10
Homo sapiens [9]
  Ratio IC50: > 10
[12]
  inhibition: < 50%
[13]
  inhibition: < 50%

## COC(=O)c1c(O)cccc1OCCCNC(=O)c1cn(Cc2ccccc2)c2cc(F)ccc2c1=O
[1]
  pIC50: 4.73

## O=C(NCc1ccc(F)cc1)c1cn(C2CC2)c2ccc(I)cc2c1=O
[16]
  inhibition: 3.3%

## O=C(O)c1cn(C2CC2)c2ccc(I)cc2c1=O
[16]
  inhibition: 3.5%

## O=C(O)c1cn(C2CC2)c2ccc(F)cc2c1=O
[16]
  inhibition: 0.8%

## COC(=O)c1cc(Cn2cc(C(=O)O)c(=O)c3cc(I)ccc32)ccc1O
[1]
  pIC50: 4.77
[3]
  IC50: Not Active
[4]
  IC50: Not Active
[5]
  IC50: Not Active
[6]
  IC50: Not Active
[14]
  inhibition: < 50%
[15]
  inhibition: < 50%
[12]
  inhibition: < 50%
[13]
  inhibition: < 50%

## O=C(NCc1ccccc1)c1cn(C2CC2)c2cc(F)ccc2c1=O
[16]
  inhibition: 7.4%

## O=C(OCc1ccccc1)c1cn(C2CC2)c2ccc(I)cc2c1=O
[16]
  inhibition: 80.5%
[1]
  pIC50: 4.59

## COC(=O)c1cc(Cn2cc(C(=O)NCc3ccccc3)c(=O)c3cc(I)ccc32)ccc1OC
[1]
  pIC50: < 4.46

## O=C(OCc1ccccc1)c1cn(Cc2ccccc2)c2ccc(Cc3ccccc3)cc2c1=O
[16]
  inhibition: 0.1%

## O=C(NCc1ccccc1)c1cn(C2CC2)c2ccc(F)cc2c1=O
[16]
  inhibition: 0.2%

## O=C(OCc1ccc(F)cc1)c1cn(C2CC2)c2ccc(Cc3ccc(F)cc3)cc2c1=O
[16]
  inhibition: 73%
[1]
  pIC50: 4.50

## O=C(O)c1cn(C2CC2)c2ccc(N3CCN(Cc4ccccc4)CC3)cc2c1=O
[16]
  inhibition: 62.3%
[1]
  pIC50: 4.64

## O=C(O)c1cn(Cc2ccccc2)c2ccc(Cc3ccccc3)cc2c1=O
[16]
  inhibition: 15.1%

## O=C(NCc1ccccc1)c1cn(Cc2ccccc2)c2ccc(I)cc2c1=O
[16]
  inhibition: 61.8%
[1]
  pIC50: 4.55
[3]
  IC50: Not Active
[4]
  IC50: Not Active
[5]
  IC50: Not Active
[6]
  IC50: Not Active
[14]
  inhibition: < 50%
[15]
  inhibition: < 50%
[12]
  inhibition: < 50%
[13]
  inhibition: < 50%

## COC(=O)c1cc(Cn2cc(C(=O)O)c(=O)c3cc(I)ccc32)ccc1OC
[1]
  pIC50: < 4.39

## O=C(/C=C(\O)C(=O)N1CCN(C(=O)/C(O)=C\C(=O)c2cccc(N(Cc3ccccc3)Cc3ccccc3)c2)CC1)c1cccc(N(Cc2ccccc2)Cc2ccccc2)c1
[1]
  pIC50: 5.55

Reference: ChEMBL document CHEMBL3352526, “4-Quinolone-3-carboxylic acids as cell-permeable inhibitors of protein tyrosine phosphatase 1B” (Bioorg Med Chem, 2014)
